Screening data deposited in PubChem by The Scripps Research Institute Molecular Screening Center.
NPY Y1 blocker: NPY-Y1 (human) receptor antagonism; P25929; HEK293-CNG Y1 cells, membrane potential fluorescence; NPY at EC95, then isoproterenol; inhibition, % at 3.6 µM; actives 1% (n = 200,000);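 active = inhibition above the campaign mean inhibition of all tested compounds plus 3 SD, cut at about 20% in these data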
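Benchmarks – high control isoproterenol alone, low control NPY with isoproterenol · Material – HEK293 Y1/CNG channel cell line · Times – dye 3 h, compound 60 min room temperature, stimulation 45 min · Probe or stimulus – NPY (25 nM), isoproterenol (1 µM), Ro 20-1724 (25 µM) · Evaluation – % inhibition of NPY effect · Signal – fluorescence, membrane potential probe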
NPY Y2 blocker: antagonists of human neuropeptide Y receptor Y2. actives 0.99% (n = 140,000). NPY-Y2 expressing cells, antagonist mode. inhibition, % at 2.7 µM. P49146. AID 793
NPY-Y1 PAM-ag: potentiators or agonists of human neuropeptide Y receptor Y1. P25929. actives 0.37% (n = 220,000). NPY-Y1 expressing cells, potentiator/agonist activation. AID 1304. activation, % at 3.6 µM; in the data active = activation above about 33%, passing the limit was not always enough;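 also: cells stimulated with NPY at EC10 then isoproterenol at EC100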
S1P4 antag: blocks the human S1P4 receptor; O95977; S1P4-expressing cells, antagonist mode, reporter read-out; inhibition, % at 4.98 µM; actives 0.26% (n = 220,000); AID 1510; in the data active = inhibition above about 29%
Target sequence (O95977 whole entry, looked up): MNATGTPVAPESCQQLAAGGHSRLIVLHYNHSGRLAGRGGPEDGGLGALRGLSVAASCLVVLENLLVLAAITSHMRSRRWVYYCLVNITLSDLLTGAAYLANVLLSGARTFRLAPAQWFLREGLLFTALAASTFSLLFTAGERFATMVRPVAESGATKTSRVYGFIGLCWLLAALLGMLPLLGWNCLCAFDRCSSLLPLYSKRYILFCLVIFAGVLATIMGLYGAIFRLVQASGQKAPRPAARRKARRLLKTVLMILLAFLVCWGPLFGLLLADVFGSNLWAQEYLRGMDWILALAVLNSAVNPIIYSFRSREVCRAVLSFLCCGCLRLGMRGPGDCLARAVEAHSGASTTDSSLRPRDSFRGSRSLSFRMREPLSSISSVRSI
S1P4 ag: activates the human S1P4 receptor | O95977 | S1P4-expressing cell line, agonist reporter assay | activation, % at 4.98 µM | actives 0.35% (n = 220,000); in the data active = activation above about 11%
NPY2 pot ag: potentiators or agonists of human neuropeptide Y receptor Y2 | cells expressing NPY-Y2, potentiator/agonist read-out | activation, % at 3.6 µM | actives 0.45% (n = 220,000) | AID 1359; in the data active = activation above about 27%;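 also: cells stimulated with NPY near EC25 plus isoproterenol at EC100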
NPY1 antag conf: human NPY-Y1 antagonism, confirmation; shares compounds with NPY Y1 blocker; HEK293-CNG NPY-Y1, membrane potential fluorescence, cAMP; NPY challenge against isoproterenol-raised cAMP; inhibition, % at 3.6 µM; actives 21% (n = 1,200); in the data active = inhibition above about 20%
NPY2 antag ctr: antagonizes human NPY-Y2, counter-screen to NPY-Y1 antagonists; shares compounds with NPY Y1 blocker; HEK293 NPY-Y2 CNG membrane potential fluorescence, antagonism; cells given NPY, then isoproterenol; inhibition, % at 3.6 µM; actives 28% (n = 1,200)
Large screens that a line does not name were inactive (follow-up assays come after a bar, where shown). Most compounds without a hit are left out; they make up all but 2.4% or so of the library. Rule as the data show it, unless noted: active = inhibition above about 17%; inactive = the rest.

COc1ccc(NC(=O)CN(C)C2CCCCC2)cc1Cl	none (no result: NPY Y1 blocker, NPY Y2 blocker)
O=C(NCc1cccs1)C1CC(c2ccc(Cl)c(Cl)c2)=NO1 (configuration not stated)	NPY Y1 blocker 24 (no result: NPY Y2 blocker) | NPY1 antag conf inactive | NPY2 antag ctr 29
COC(=O)c1cc2occc2n1Cc1nc(-c2ccc(Cl)cc2)oc1C	none
O=C(O)CC/C(=C\c1ccc(N2CCOCC2)c([N+](=O)[O-])c1)c1nc2ccccc2s1	NPY Y1 blocker 41 (no result: NPY Y2 blocker) | NPY1 antag conf 54 | NPY2 antag ctr 79
COc1ccccc1-n1cnc2cc(NCc3cccs3)ccc21	NPY Y1 blocker 21 | NPY1 antag conf inactive | NPY2 antag ctr 20
CCCCCCCCCCOC(=O)C[N+](C)(C)C/C=C(/C)Cl	NPY Y1 blocker 23 | NPY1 antag conf inactive | NPY2 antag ctr inactive
O=C(CCc1ccc(S(=O)(=O)NCc2ccccc2)cc1)NCc1ccc2c(c1)OCO2	none
O=C(Nc1cc(S(=O)(=O)N2CCCCC2)ccc1N1CCCCC1)c1ccncc1	none (no result: NPY Y1 blocker, NPY Y2 blocker)
CCCCC1C(C#N)=C(C)NC2=C1C(=O)CC(C)(C)C2 (configuration not stated)	none
COc1ccc(CCNC(=O)c2cc(-c3ccccc3OC)on2)cc1OC	none
CC(C)(C)n1nnnc1C(c1cccnc1)N(Cc1ccccc1)Cc1cccs1 (configuration not stated)	NPY Y1 blocker 21 | NPY1 antag conf inactive | NPY2 antag ctr inactive
C=CCc1ccc(O)c(-c2ccc(O)c(CC=C)c2)c1	none (no result: NPY Y2 blocker)
CC(C)Nc1nc(NC(C)C)nc(SCCOC(=O)Nc2ccc(Cl)cc2Cl)n1	NPY Y1 blocker 21 | NPY1 antag conf inactive | NPY2 antag ctr inactive
CCOC(=O)C1(CC2CCCCO2)CCN(C2CCSCC2)CC1 (configuration not stated)	NPY Y1 blocker 34 (no result: NPY Y2 blocker) | NPY1 antag conf inactive | NPY2 antag ctr inactive
CCOc1ncccc1C(=O)N1CCN(c2cccc(C)c2C)CC1	NPY Y1 blocker 24 (no result: NPY Y2 blocker) | NPY1 antag conf inactive | NPY2 antag ctr inactive
CCN1CCN(C(=O)c2ccc3c(c2)c(C)c(C)n3Cc2ccccc2)CC1	none (no result: NPY Y2 blocker)
COc1ccc(N/N=C(\C=N\O)C(=O)c2ccc(OC)cc2)cc1	NPY Y1 blocker 32 | NPY1 antag conf inactive | NPY2 antag ctr inactive
O=C(Nc1cccc(Cl)c1)N(Cc1nc2ccccc2c(=O)[nH]1)Cc1cccs1	none
Cc1cccc(C2c3[nH]c4ccccc4c3CCN2Cc2cccn2-c2ncccn2)c1 (configuration not stated)	NPY Y1 blocker 32 (no result: NPY Y2 blocker) | NPY1 antag conf inactive | NPY2 antag ctr inactive
COc1cccc(-c2nnc3n2N=C(c2cc(OC)ccc2OC)CS3)c1	none
O=C(N/N=C/c1ccccc1OC(=O)c1ccc2c(c1)OCO2)c1cccc(F)c1	NPY Y1 blocker 21 | NPY1 antag conf inactive | NPY2 antag ctr inactive
CN(C1CCCCC1)S(=O)(=O)Cc1ccccc1	NPY Y1 blocker 25 | NPY1 antag conf inactive | NPY2 antag ctr inactive
COc1ccc(C2c3[nH]c4ccccc4c3CCN2Cc2cccn2-c2ncccn2)cc1C (configuration not stated)	NPY Y1 blocker 67 (no result: NPY Y2 blocker) | NPY1 antag conf 41 | NPY2 antag ctr 32
CC(C)Oc1ccc(C(=O)Nc2cccc3cccnc23)cc1	NPY Y1 blocker 22 (no result: NPY Y2 blocker) | NPY1 antag conf inactive | NPY2 antag ctr 24
Cc1cc(NC(=O)c2c(F)cccc2Cl)n(-c2nc3ccccc3[nH]2)n1	none
